# Results collected from several papers.
# ATXN3: Ataxin-3 (ATXN3, Homo sapiens, UniProt P54252)
# PIK3C3: Phosphatidylinositol 3-kinase catalytic subunit type 3 (PIK3C3, Homo sapiens, UniProt Q8NEB9)
Compound,target,effect on,mode,technique,concentration,inhibition
C#Cc1n[nH]c2c(-c3cn([C@@H](C)c4ccccc4)c(=O)[nH]c3=O)cc(F)cc12,"Phosphatidylinositol 4-phosphate 3-kinase C2 domain-containing subunit alpha (PIK3C2A, Homo sapiens, UniProt O00443)",enzyme activity,inhibitor,,0.1 µM,11.7%
C[C@@H]1CCCN1CCCCOc1ccc2occc(=O)c2c1,"Bile salt-activated lipase (Homo sapiens, UniProt P19835)",enzyme activity,inhibitor,fluorescence,10 µM,6%
COc1cc(Nc2ncc(F)c(Nc3ccc4c(n3)NC(=O)C(C)(C)O4)n2)cc(OC)c1OC,"Serine/threonine-protein kinase RIO2 (RIOK2, Homo sapiens, UniProt Q9BVS4)",binding,,,10 µM,83%
N=C(N)c1ccc2cc(OC(=O)c3ccc(N=C(N)N)cc3)ccc2c1,ATXN3,enzyme activity,inhibitor,,10 µM,0%
Cn1cc(-c2cccc(N3CCc4c(sc5c4CC(C)(C)C5)C3=O)c2CO)cc(Nc2ccncn2)c1=O,PIK3C3,enzyme activity,inhibitor,,1 µM,0%
C#Cc1n[nH]c2c(-c3cn([C@@H](C)c4ccccn4)c(=O)[nH]c3=O)cc(F)cc12,PIK3C3,enzyme activity,inhibitor,,0.1 µM,8.6%
c1ccc(C(NCCNC(c2ccccc2)c2ccccc2)c2ccccc2)cc1,"Apelin receptor (APLNR, Homo sapiens, UniProt P35414)",cell-free assay,,,10 µM,46%
CN(C)C(=O)COC(=O)Cc1ccc(OC(=O)c2ccc(NC(=N)N)cc2)cc1,ATXN3,enzyme activity,inhibitor,,10 µM,3%
O=C(Nc1cccnn1)N1CCN([C@@H]2CCOc3cc(C(F)(F)F)ccc32)CC1,"Alpha-2C adrenergic receptor (ADRA2C, Homo sapiens, UniProt P18825)",cell-free assay,,,20 µM,23%
Cn1cc(-c2cc(F)cc(N3CCn4c(cc5c4CCCC5)C3=O)c2CO)cc(Nc2ccc(N3CCN(C4COC4)CC3)cn2)c1=O,"Serine/threonine-protein kinase PAK 3 (PAK3, Homo sapiens, UniProt O75914)",enzyme activity,inhibitor,,0.1 µM,16%
CCN(CC)CCCC[C@H](NC(=O)[C@H](CC(C)C)NC(=O)[C@H](C)NC(=O)[C@H](Cc1ccccc1)NC(=O)c1ccc(C(C)(C)C)cc1)C(=O)N[C@@H](CO)C(=O)OC,"5-hydroxytryptamine receptor 1A (HTR1A, Homo sapiens, UniProt P08908)",ligand displacement,,radioligand,10 µM,19%
C[C@H](C(=O)N[C@H]1COc2ccccc2[C@@H]1S(C)(=O)=O)c1ccc(F)cc1,"cGMP-inhibited 3',5'-cyclic phosphodiesterase 3A (PDE3A, Homo sapiens, UniProt Q14432)",cell-free assay,inhibitor,,10 µM,-9%
CN(CCN1CCC(OC(=O)Nc2ccccc2-c2ccccc2)CC1)C(=O)c1ccc(CN2CCC(C(N)=O)CC2)cc1,"Nociceptin receptor (OPRL1, Homo sapiens, UniProt P41146)",ligand displacement,,radioligand,1 µM,0%
